Assay results reported in ChEMBL document CHEMBL5661979, “Pharmacological inhibition of BMK1 suppresses tumor growth through promyelocytic leukemia protein” (Cancer Cell, 2010).

Legend:
Type in all cases: subcellular
[1] = molecular target: T1, Scaffold protein ILK (Homo sapiens) (UniProt Q13418); experiment: Inhibition of ILK in human HeLa cells lysate at 2 uM pre incubated for 15 mins followed by ATP acyl phosphate probe addition and measured after 10 mins by LC-MS/MS analysis relative to control; conditions: time 25.0 min
T1 sequence (whole entry): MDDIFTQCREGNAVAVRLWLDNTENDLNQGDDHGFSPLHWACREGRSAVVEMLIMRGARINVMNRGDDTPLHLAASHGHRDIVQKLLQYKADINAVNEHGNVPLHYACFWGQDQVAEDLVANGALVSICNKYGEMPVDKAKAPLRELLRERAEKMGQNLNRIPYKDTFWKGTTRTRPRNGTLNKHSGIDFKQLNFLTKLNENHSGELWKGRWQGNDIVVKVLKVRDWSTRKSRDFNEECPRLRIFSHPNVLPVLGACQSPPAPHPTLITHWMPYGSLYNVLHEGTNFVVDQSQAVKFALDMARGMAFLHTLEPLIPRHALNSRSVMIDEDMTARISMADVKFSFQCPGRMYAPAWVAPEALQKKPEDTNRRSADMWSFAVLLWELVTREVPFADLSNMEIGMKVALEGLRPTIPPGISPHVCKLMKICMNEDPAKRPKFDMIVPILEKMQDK

[2] = molecular target: Ribosomal protein S6 kinase alpha-1 (Homo sapiens, UniProt Q15418); experiment: Inhibition of RSK1 domain 2 K1 site in human HeLa cells lysate at 2 uM pre incubated for 15 mins followed by ADP acyl phosphate probe addition and measured after 10 mins by LC-MS/MS analysis relative to control; conditions: time 25.0 min
[3] = molecular target: Ribosomal protein S6 kinase beta-2 (Homo sapiens, UniProt Q9UBS0); experiment: Inhibition of P70S6KB in human HeLa cells lysate at 50 uM pre incubated for 15 mins followed by ATP acyl phosphate probe addition and measured after 10 mins by LC-MS/MS analysis relative to control; conditions: time 25.0 min
[4] = molecular target: Serine/threonine-protein kinase 24 (Homo sapiens, UniProt Q9Y6E0); experiment: Inhibition of MST3 in human HeLa cells lysate pre incubated for 15 mins followed by ADP acyl phosphate probe addition and measured after 10 mins by LC-MS/MS analysis
[5] = molecular target: Cyclin-dependent kinase 9 (Homo sapiens, UniProt P50750); experiment: Inhibition of CDK9 in human HeLa cells lysate pre incubated for 15 mins followed by ADP acyl phosphate probe addition and measured after 10 mins by LC-MS/MS analysis
How it was run: (§1)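 KiNativ profiling in HeLa lysate (5 mg/mL total protein). Lysate incubated 15 min with inhibitor at 50, 10, 2, 0.8 or 0 μM. ATP or ADP acylphosphate probe then added (5 μM final) and reacted 10 min. Reaction stopped with urea and analysed by targeted MS, using up to four fragment ions per kinase peptide-probe conjugate. % inhibition taken against untreated lysate. Run in duplicate.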

[6] = molecular target: T2, Non-receptor tyrosine-protein kinase TNK1 (Homo sapiens) (UniProt Q13470); experiment: Inhibition of TNK1 in human HeLa cells lysate at 10 uM pre incubated for 15 mins followed by ADP acyl phosphate probe addition and measured after 10 mins by LC-MS/MS analysis relative to control; conditions: time 25.0 min
T2 sequence (whole entry): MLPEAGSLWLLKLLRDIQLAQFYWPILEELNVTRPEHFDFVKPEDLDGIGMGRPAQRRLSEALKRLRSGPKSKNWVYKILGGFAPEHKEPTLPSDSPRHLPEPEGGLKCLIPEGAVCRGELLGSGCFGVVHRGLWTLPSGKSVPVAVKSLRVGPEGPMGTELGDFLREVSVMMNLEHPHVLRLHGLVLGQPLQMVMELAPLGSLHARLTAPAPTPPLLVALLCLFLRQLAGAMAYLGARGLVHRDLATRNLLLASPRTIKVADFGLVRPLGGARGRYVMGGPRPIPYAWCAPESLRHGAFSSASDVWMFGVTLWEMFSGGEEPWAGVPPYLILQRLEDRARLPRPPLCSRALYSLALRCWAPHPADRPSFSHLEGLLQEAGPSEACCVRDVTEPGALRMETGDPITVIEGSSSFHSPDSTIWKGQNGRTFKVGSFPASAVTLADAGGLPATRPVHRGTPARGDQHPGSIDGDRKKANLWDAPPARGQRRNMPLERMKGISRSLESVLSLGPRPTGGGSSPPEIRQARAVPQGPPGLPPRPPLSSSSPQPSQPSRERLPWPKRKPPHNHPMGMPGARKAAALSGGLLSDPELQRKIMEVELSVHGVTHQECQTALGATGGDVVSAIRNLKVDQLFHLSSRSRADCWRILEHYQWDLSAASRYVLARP

[7] = molecular target: Cyclin-dependent kinase 7 (Homo sapiens, UniProt P50613); experiment: Inhibition of CDK7 in human HeLa cells lysate at 2 uM pre incubated for 15 mins followed by ATP acyl phosphate probe addition and measured after 10 mins by LC-MS/MS analysis relative to control; conditions: time 25.0 min; how it was run: as §1
[8] = molecular target: T3, STE20-related kinase adapter protein beta (Homo sapiens) (UniProt Q9C0K7); experiment: Inhibition of ALS2CR2 in human HeLa cells lysate at 2 uM pre incubated for 15 mins followed by ADP acyl phosphate probe addition and measured after 10 mins by LC-MS/MS analysis relative to control; conditions: time 25.0 min
T3 sequence (whole entry): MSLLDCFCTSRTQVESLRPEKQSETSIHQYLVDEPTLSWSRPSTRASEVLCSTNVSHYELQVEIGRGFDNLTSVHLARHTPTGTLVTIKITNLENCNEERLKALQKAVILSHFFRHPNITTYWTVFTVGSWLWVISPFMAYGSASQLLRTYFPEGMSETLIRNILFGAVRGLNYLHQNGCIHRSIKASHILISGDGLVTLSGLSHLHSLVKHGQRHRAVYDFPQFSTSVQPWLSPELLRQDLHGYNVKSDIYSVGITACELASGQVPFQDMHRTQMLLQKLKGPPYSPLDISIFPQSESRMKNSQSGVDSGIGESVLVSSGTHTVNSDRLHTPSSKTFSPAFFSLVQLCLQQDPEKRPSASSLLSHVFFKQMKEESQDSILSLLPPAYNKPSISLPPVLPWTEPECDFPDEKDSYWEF
How it was run: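 HeLa cell lysates (5 mg/mL total protein) were preincubated with inhibitor at 0, 0.8, 2, 10 or 50 μM for 15 min. ATP or ADP acylphosphate probe was then added (5 μM final) for 10 min, and reactions were stopped with urea. Up to four fragment ions per kinase probe-peptide were quantified by targeted MS. % inhibition was taken relative to untreated lysate. Run in duplicate.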

[9] = molecular target: Serine/threonine-protein kinase Aurora (Homo sapiens, UniProt Q96GD4+Q9UQB9+O14965); experiment: Inhibition of AurA/AurB/AurC in human HeLa cells lysate at 2 uM pre incubated for 15 mins followed by ATP acyl phosphate probe addition and measured after 10 mins by LC-MS/MS analysis relative to control; conditions: time 25.0 min
How it was run: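 KiNativ-type profiling in HeLa lysate (5 mg/mL total protein). Lysate preincubated 15 min with inhibitor at 50, 10, 2, 0.8 or 0 μM, then ATP or ADP acylphosphate probe added (5 μM final) for 10 min. Reaction stopped with urea and analysed by targeted MS, using up to four fragment ions per kinase peptide-probe conjugate. % inhibition calculated against untreated lysate. Duplicate reactions.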

Serine/threonine-protein kinase 24, sequence (Q9Y6E0 whole entry): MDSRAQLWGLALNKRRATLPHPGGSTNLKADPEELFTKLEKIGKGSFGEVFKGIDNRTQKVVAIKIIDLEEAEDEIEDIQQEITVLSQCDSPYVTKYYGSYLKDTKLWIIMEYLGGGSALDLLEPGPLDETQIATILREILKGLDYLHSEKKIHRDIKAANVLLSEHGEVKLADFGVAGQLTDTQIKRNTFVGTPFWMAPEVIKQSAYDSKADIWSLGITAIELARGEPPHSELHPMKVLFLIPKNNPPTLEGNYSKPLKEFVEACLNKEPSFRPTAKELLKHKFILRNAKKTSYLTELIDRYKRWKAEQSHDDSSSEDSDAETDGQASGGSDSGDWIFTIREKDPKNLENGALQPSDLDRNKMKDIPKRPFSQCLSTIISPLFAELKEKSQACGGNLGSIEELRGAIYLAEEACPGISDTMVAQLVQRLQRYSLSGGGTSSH
Ribosomal protein S6 kinase alpha-1, sequence (Q15418 whole entry, the tested form may be a part): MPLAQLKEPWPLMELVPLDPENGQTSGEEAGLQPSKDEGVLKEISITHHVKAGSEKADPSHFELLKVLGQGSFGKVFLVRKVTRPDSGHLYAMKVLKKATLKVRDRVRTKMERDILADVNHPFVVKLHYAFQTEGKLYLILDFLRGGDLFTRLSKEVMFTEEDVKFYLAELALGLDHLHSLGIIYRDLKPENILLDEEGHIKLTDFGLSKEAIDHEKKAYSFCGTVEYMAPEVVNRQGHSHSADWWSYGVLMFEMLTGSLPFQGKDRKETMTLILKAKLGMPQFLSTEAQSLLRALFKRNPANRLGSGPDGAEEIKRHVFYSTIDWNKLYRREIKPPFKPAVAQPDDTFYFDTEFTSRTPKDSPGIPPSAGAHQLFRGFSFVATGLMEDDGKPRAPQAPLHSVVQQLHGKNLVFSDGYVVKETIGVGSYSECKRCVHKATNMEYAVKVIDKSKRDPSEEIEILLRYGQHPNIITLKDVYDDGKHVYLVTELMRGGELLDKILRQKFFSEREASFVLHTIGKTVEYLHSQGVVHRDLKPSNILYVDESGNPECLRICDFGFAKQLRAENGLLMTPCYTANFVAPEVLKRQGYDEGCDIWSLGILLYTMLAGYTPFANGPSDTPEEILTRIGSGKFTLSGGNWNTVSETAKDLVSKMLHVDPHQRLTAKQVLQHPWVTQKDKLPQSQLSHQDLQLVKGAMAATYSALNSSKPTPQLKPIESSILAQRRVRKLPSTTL
Serine/threonine-protein kinase Aurora, sequence (O14965 whole entry, looked up, the tested form may be a part): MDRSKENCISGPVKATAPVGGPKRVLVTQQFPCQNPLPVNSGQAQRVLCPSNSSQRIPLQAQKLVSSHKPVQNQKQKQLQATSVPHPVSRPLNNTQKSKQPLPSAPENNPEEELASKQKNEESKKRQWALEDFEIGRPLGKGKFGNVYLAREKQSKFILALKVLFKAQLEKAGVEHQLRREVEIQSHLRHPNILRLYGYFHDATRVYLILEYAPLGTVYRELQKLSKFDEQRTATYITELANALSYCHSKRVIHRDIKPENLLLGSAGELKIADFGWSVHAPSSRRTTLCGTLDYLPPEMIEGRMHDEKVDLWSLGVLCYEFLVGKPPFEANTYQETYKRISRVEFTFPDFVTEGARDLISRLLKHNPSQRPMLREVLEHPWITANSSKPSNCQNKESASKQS
Serine/threonine-protein kinase Aurora, sequence (Q96GD4 whole entry, looked up, the tested form may be a part): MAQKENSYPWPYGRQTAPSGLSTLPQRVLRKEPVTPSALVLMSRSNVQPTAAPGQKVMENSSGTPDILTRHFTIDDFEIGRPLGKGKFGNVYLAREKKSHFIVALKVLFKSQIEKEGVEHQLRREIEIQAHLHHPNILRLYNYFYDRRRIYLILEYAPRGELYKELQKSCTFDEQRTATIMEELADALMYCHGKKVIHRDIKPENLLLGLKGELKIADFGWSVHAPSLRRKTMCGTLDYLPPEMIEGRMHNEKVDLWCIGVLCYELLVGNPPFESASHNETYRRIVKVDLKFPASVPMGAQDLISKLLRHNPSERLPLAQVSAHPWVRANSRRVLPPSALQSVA
Serine/threonine-protein kinase Aurora, sequence (Q9UQB9 whole entry, looked up, the tested form may be a part): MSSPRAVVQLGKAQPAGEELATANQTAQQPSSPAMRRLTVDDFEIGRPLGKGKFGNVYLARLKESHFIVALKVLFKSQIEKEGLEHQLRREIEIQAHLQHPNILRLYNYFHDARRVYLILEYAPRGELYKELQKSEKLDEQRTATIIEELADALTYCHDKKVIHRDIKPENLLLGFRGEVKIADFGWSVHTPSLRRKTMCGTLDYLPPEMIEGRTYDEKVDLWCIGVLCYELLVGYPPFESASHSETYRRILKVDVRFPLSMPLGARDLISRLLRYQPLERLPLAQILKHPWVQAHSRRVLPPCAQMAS
Ribosomal protein S6 kinase beta-2, sequence (Q9UBS0 whole entry): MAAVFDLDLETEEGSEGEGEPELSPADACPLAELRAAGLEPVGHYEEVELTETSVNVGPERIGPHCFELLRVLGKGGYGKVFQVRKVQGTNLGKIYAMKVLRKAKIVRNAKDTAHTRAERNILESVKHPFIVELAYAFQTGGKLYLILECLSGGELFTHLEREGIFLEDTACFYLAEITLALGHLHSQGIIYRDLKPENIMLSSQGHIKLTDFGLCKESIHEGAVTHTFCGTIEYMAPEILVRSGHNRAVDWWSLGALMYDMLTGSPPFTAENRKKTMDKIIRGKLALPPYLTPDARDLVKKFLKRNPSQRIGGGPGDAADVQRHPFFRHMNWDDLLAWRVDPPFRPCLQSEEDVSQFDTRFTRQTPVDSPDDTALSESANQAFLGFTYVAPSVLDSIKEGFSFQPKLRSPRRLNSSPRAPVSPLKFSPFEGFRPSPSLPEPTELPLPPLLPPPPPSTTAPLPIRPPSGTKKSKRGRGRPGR
Cyclin-dependent kinase 7, sequence (P50613 whole entry): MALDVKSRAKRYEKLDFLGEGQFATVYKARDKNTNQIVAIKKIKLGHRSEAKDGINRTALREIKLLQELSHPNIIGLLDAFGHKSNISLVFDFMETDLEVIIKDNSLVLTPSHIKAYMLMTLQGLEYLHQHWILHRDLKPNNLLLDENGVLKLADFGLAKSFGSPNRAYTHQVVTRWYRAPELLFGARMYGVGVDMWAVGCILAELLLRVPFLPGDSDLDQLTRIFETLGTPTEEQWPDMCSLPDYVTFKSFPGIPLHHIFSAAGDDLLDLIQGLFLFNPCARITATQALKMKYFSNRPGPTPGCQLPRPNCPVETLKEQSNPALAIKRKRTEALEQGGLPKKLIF
Cyclin-dependent kinase 9, sequence (P50750 whole entry, the tested form may be a part): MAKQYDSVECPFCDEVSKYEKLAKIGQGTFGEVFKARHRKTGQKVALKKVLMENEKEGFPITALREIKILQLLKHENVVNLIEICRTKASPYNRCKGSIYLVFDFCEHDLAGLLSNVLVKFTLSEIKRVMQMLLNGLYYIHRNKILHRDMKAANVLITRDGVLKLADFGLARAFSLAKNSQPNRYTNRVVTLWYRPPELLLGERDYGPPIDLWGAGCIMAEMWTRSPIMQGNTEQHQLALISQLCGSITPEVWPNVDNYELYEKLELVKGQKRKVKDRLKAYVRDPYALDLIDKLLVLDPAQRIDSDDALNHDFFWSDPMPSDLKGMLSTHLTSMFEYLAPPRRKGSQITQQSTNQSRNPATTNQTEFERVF

## CCOc1cc(N2CCC(O)CC2)ccc1Nc1ncc2c(n1)N(C)c1ccccc1C(=O)N2C
[1]
  inhibition: 13.4%
[2]
  inhibition: 18%
[3]
  inhibition: 3%
[4]
  IC50: > 50 µM
[5]
  IC50: > 50 µM
[6]
  inhibition: 46%
[7]
  inhibition: -7.9%
[8]
  inhibition: 17%
[9]
  inhibition: -5.8%
